# Active and inactive are the calls of the source. No cut-off for these calls is given here.
# Legend:
# Rattus norvegicus [1] = experiment: Toxicity in rat 13762 cells allografted in Fischer 344 rat assessed as ratio of final body weight to initial body weight at 100 mg/kg, ip qd for 20 days; format: organism-based; design: dose 100 mg/kg, route intraperitoneal; conditions: in vivo, 480 h
# In short: (§1)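 Female Fischer 344 rats, about 40 days old, received subcutaneous right-side grafts of 13762 mammary adenocarcinoma on day 0. From day 1 they got test compound in sesame oil ip daily for 20 days at 10 or 100 (mg/kg)/day. Vehicle controls got 0.5 mL/day. Endpoints were survivors/treated and FBW (minus tumor)/IBW. Tumor weight, final tumor size (length + width/2), and organ weights per 100 g were reported as % control.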
# Rattus norvegicus [2] = experiment: Effect on ovarian weight in rat 13762 cells allografted Fischer 344 rat at 10 mg/kg, ip qd for 20 days relative to control; format: functional; conditions: route intraperitoneal; in short: as §1
# 13762 [3] = experiment: Antitumor activity against rat 13762 cells allografted in Fischer 344 rat assessed as tumor weight at 100 mg/kg, ip qd for 20 days relative to control; format: functional; conditions: route intraperitoneal; in short: as §1
# Rattus norvegicus [4] = experiment: Toxicity in rat 13762 cells allografted in Fischer 344 rat assessed as ratio of final body weight to initial body weight at 10 mg/kg, ip qd for 20 days; format: organism-based; design: dose 10 mg/kg, route intraperitoneal; conditions: in vivo, 480 h; in short: as §1
# 13762 [5] = experiment: Antitumor activity against rat 13762 cells allografted in Fischer 344 rat assessed as host survival at 10 mg/kg, ip qd for 20 days; format: functional, organism-based; design: dose 10 mg/kg; in short: as §1
# Rattus norvegicus [6] = experiment: Effect on spleen weight in rat 13762 cells allografted Fischer 344 rat at 10 mg/kg, ip qd for 20 days relative to control; format: functional; conditions: route intraperitoneal; in short: as §1
# Rattus norvegicus [7] = experiment: Effect on adrenal weight in rat 13762 cells allografted Fischer 344 rat at 10 mg/kg, ip qd for 20 days relative to control; format: functional; conditions: route intraperitoneal; in short: as §1
# Rattus norvegicus [8] = experiment: Effect on ovarian weight in rat 13762 cells allografted Fischer 344 rat at 100 mg/kg, ip qd for 20 days relative to control; format: functional; conditions: route intraperitoneal; in short: as §1
# 13762 [9] = experiment: Antitumor activity against rat 13762 cells allografted in Fischer 344 rat assessed as tumor weight at 10 mg/kg, ip qd for 20 days relative to control; format: functional; conditions: route intraperitoneal; in short: as §1
# Rattus norvegicus [10] = experiment: Androgenic activity in castrate rat assessed as ventrol prostate weight at 3 mg, sc qd for 7 days by autopsy analysis (reference value: 17.5 +/- 0.41 mg); format: functional, Prostate gland
# Rattus norvegicus [11] = experiment: Effect on pituitary weight in rat 13762 cells allografted Fischer 344 rat at 100 mg/kg, ip qd for 20 days relative to control; format: functional, Pituitary gland cell; conditions: route intraperitoneal; in short: as §1
# Rattus norvegicus [12] = experiment: Myotrophic activity in castrate rat assessed as levator ani weight at 3 mg, sc qd for 7 days by autopsy analysis (reference value: 23.6 +/- 1.08 mg); format: functional
# 13762 [13] = experiment: Antitumor activity against rat 13762 cells allografted in Fischer 344 rat assessed as host survival at 100 mg/kg, ip qd for 20 days; format: functional, organism-based; design: dose 100 mg/kg; in short: as §1
# Rattus norvegicus [14] = experiment: Effect on thymus weight in rat 13762 cells allografted Fischer 344 rat at 100 mg/kg, ip qd for 20 days relative to control; format: functional; conditions: route intraperitoneal; in short: as §1
# Rattus norvegicus [15] = experiment: Effect on thymus weight in rat 13762 cells allografted Fischer 344 rat at 10 mg/kg, ip qd for 20 days relative to control; format: functional; conditions: route intraperitoneal; in short: as §1
# Rattus norvegicus [16] = experiment: Effect on uterine weight in rat 13762 cells allografted Fischer 344 rat at 100 mg/kg, ip qd for 20 days relative to control; format: functional; conditions: route intraperitoneal; in short: as §1
# Rattus norvegicus [17] = experiment: Androgenic activity in castrate rat assessed as seminal vesicle weight at 3 mg, sc qd for 7 days by autopsy analysis (reference value: 13.6 +/- 0.19 mg); format: functional
# Rattus norvegicus [18] = experiment: Androgenic activity in castrate rat assessed as change in body weight at 3 mg, sc qd for 7 days by autopsy analysis (reference value: 88 gram); format: functional
# Rattus norvegicus [19] = experiment: Effect on adrenal weight in rat 13762 cells allografted Fischer 344 rat at 100 mg/kg, ip qd for 20 days relative to control; format: functional; conditions: route intraperitoneal; in short: as §1
# 13762 [20] = experiment: Antitumor activity against rat 13762 cells allografted in Fischer 344 rat assessed as final tumor size at 10 mg/kg, ip qd for 20 days relative to control; format: functional; conditions: route intraperitoneal; in short: as §1
# Rattus norvegicus [21] = experiment: Effect on spleen weight in rat 13762 cells allografted Fischer 344 rat at 100 mg/kg, ip qd for 20 days relative to control; format: functional; conditions: route intraperitoneal; in short: as §1
# Rattus norvegicus [22] = experiment: Effect on uterine weight in rat 13762 cells allografted Fischer 344 rat at 10 mg/kg, ip qd for 20 days relative to control; format: functional; conditions: route intraperitoneal; in short: as §1
SMILES,Ratio (Rattus norvegicus [1]),Activity 13762 [3] [%],Activity (Rattus norvegicus [8]) [%],Activity (Rattus norvegicus [10]) [mg],Activity (Rattus norvegicus [11]) [%],Activity (Rattus norvegicus [12]) [mg],Activity 13762 [13],Activity (Rattus norvegicus [14]) [%],Activity (Rattus norvegicus [16]) [%],Activity (Rattus norvegicus [17]) [mg],Activity (Rattus norvegicus [18]) [g],Activity (Rattus norvegicus [19]) [%],Activity (Rattus norvegicus [21]) [%],other results
CC(=O)O[C@H]1CC[C@H]2[C@@H]3[C@@H](C)C[C@H]4CSC[C@]4(C)[C@H]3CC[C@]12C,1.55,133,87,18.6,90,25.7,Active,79,128,11.8,90,87,145,Activity (Rattus norvegicus [2]): 105%; Ratio (Rattus norvegicus [4]): 1.5; Activity 13762 [5]: Active; Activity (Rattus norvegicus [6]): 81%; Activity (Rattus norvegicus [7]): 101%; Activity 13762 [9]: 85%; Activity (Rattus norvegicus [15]): 125%; Activity 13762 [20]: 85%; Activity (Rattus norvegicus [22]): 124%
C[C@H]1CC2=CC(=O)CC[C@]2(C)[C@H]2CC[C@]3(C)[C@@H](O)CC[C@H]3[C@H]12,1.58,103,72,,73,,Active,47,202,,,70,108,
CC(=O)O[C@H]1CC[C@H]2[C@@H]3CC[C@H]4CSC[C@]4(C)[C@H]3CC[C@]12C,,,,61.9,,65.2,,,,48.6,95,,,
CC(=O)O[C@H]1CC[C@H]2[C@@H]3[C@@H](C)C[C@H]4CC(=O)CC[C@]4(C)[C@H]3CC[C@]12C,1.81,132,62,81.4,56,63.3,Active,48,151,45.8,90,68,108,Activity (Rattus norvegicus [2]): 77%; Ratio (Rattus norvegicus [4]): 1.58; Activity 13762 [5]: Active; Activity (Rattus norvegicus [6]): 77%; Activity (Rattus norvegicus [7]): 68%; Activity 13762 [9]: 84%; Activity (Rattus norvegicus [15]): 71%; Activity 13762 [20]: 90%; Activity (Rattus norvegicus [22]): 143%
C[C@H]1CC2=CC(=O)CC[C@]2(C)[C@H]2CC[C@@]3(C)[C@@H](CC[C@]3(C)O)[C@H]12 [CALUSTERONE],1.64,123,60,,80,,Active,57,148,,,73,115,
CCC(=O)O[C@H]1CC[C@H]2[C@@H]3CCC4=CC(=O)CC[C@]4(C)[C@H]3CC[C@]12C [TESTOSTERONE PROPIONATE],,,,126,,68.2,,,,65.9,98,,,
CC(=O)O[C@H]1CC[C@H]2[C@@H]3CCC4=CC(=O)CC[C@]4(C)[C@H]3CC[C@]12C,1.68,123,65,,71,,Active,31,179,,,88,100,

# Source: ChEMBL document CHEMBL3244354, “Syntheses and biological activities of 7 beta-methyl steroids” (J Med Chem, 1979)
